eIF2B yeast act: eIF2B (yeast) activity modulation | S. cerevisiae eIF2B-epsilon R284H, GCN4-lacZ luminescence | inhibition, % at 25 µM (by protocol) | actives 0.91% (n = 27,000) | AID 688;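 active = mutant luminescence inhibited past about 50% while wild type luminescence and mutant growth stay under set limits, limit read from the data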
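Material: yeast eIF2B-epsilon R284H mutant carrying GCN4–beta-galactosidase fusion. Medium: YPD yeast growth medium. Incubation: 16 h growth with compound at 30 °C, 90 min Beta-Glo step. Signal: Beta-Glo luminescence plus absorbance at 595 nm. Evaluation: % inhibition of reporter signal and growth versus controls. Doses: 25 µM single dose.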
Yeast growth tox: Inhibitors of S. cerevisiae growth, toxicity. S. cerevisiae wild-type growth, A595 turbidity, 16 h. growth inhibition, % at 25 µM (by protocol). actives 0.3% (n = 30,000);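 active = mutant and wild-type yeast strains alike exhibit over 30% growth inhibition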;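 also: 0% = untreated cell controls and 100% = YPD media blanks without cells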
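Schedule: 16 h growth with compound, 30 °C. System: yeast, wild-type or eIF2Bepsilon-R284H mutant. Doses: one dose, 25 µM compound[…]. Buffer or medium: YPD. Signal: turbidity measured as absorbance at 595 nm. Read-out basis: growth inhibition (%) versus cell controls and blanks.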
* marks the source's active call; other numbers are inactive results; · = no result shown. The list is not random: actives were taken first. Their share in the collection is about 1.1%.

SMILES | eIF2B yeast act | Yeast growth tox
CC(C)NC(=O)CCNS(=O)(=O)c1ccc(Br)cc1 | 83* | -9
Cc1cc(C)nc(N(C#N)CCOc2ccccc2)n1 | -17 | -8
CCOC(=O)c1ccc(N2C(=O)C=CC2=O)cc1 | 96 | 90*
CCOC(=O)CC(=O)CSc1nc(-c2cccnc2)cc(C)c1C#N | 3 | 2
CN(c1ccccc1C(=O)Nc1cccc(Cl)c1Cl)S(C)(=O)=O | 13 | 5
CCOC(=O)N1CCN(C(=O)c2nn(-c3cc(OC)cc(OC)c3)c(=O)c3ccccc23)CC1 | 57* | -26
Cn1cc(Cl)c(C(=O)OCC(=O)Nc2nc(-c3ccc(Br)cc3)cs2)n1 | 17 | 29
O=S(=O)(/C=C/c1ccccc1)N1CCN(c2cccc(Cl)c2)CC1 | 16 | 29
CC(=O)Nc1cc(C(F)(F)F)ccc1OCCOc1ccccc1 | 55* | -6
CCOC(=O)C(C)CC(C)C(=O)N1CCOCCOCCN(C(=O)C(C)CC(C)C(=O)OCC)CCOCC1 (stereo unspecified) | 9 | 21
Cc1cccc(OCc2nnc(NC(=O)c3cccs3)s2)c1 | -26 | 6
Cc1ccc(NC(=S)N2CCC(N(C)CC3CCCO3)CC2)c(C)c1 (stereo unspecified) | 12 | 6
Cc1ccc2c(c1)N(CC(=O)NCc1cccnc1)C(=O)CO2 | 59* | 3
Cc1cc(NCc2ccc(F)cc2Cl)n2nnnc2n1 | 64* | 16
Cc1ccc2nc(/C(C#N)=C\c3ccc(N4CCOCC4)o3)[nH]c2c1 | 65* | ·
c1ccc2oc(CCc3nc4ccccc4o3)nc2c1 | 18 | 13
COC(=O)COc1ccc(S(=O)(=O)N2CCc3ccccc3C2)cc1C | 14 | 18
CCCC(=O)N1CCN(C2=NS(=O)(=O)c3ccccc32)CC1 | 44 | 9
CC(=O)N(C)c1nnc(-c2ccccn2)s1 | -28 | 1
Cc1ccc(Oc2ccc(OCC(=O)OC3CCS(=O)(=O)C3)cc2)cc1 (stereo unspecified) | 6 | ·
COc1ccccc1CC(=O)N1CCN(c2cccc(C(F)(F)F)c2)CC1 | 50* | -14
O=C(Nc1ccccn1)c1cc2ccccc2o1 | 57* | ·
O=C(Nc1ccc(Cl)c(Cl)c1)C1CC(=O)N(c2ccc(Br)cc2)C1 (stereo unspecified) | 61 | 79*
O=C(CSc1ccc2nnc(-c3ccccc3)n2n1)N1CCCCC1 | -8 | 13
C=CCc1c(C)nc(SC(C)C)[nH]c1=O | 52* | -13
SMILES | eIF2B yeast act | Yeast growth tox
Cc1cccc(-c2nnc(SCC#N)n2Cc2ccccc2)c1 | 64* | -15
COc1ccc(OCC(O)CN2CCCCCC2)cc1 (stereo unspecified) | 13 | -34
CCOC(=O)c1c(NC=O)sc2c1CCC2 | 8 | 9
O=C(CSc1nnc(C2CCCCC2)n1Cc1ccccc1)NCc1ccco1 | 39 | 27
Cc1cc(C(=O)COC(=O)C2=NNC(=O)CC2)c(C)n1-c1cccc(C(F)(F)F)c1 | 3 | -7
COc1ccc(C2=NOC(CN3C(=O)c4ccccc4S3(=O)=O)C2)cc1 (stereo unspecified) | 43 | ·
CC(C)CCN(C(=O)Nc1ccccc1)C(C)c1cccs1 (stereo unspecified) | · | 2
Cc1c(C(N)=O)sc2nc(-c3ccccc3)cn12 | 17 | 7
c1ccc2c(N3CCCC3)nc(-c3ccncc3)nc2c1 | -4 | ·
Cc1ccc(C(=O)Nc2nnc(C3CCCCC3)s2)o1 | · | 10
COCCCNC(=O)C1CCCN(S(=O)(=O)c2ccc(C)cc2)C1 (stereo unspecified) | -6 | 5
Cc1cc(Cl)c(S(=O)(=O)NC2CCCC2)cc1OCC(=O)NC1CCCCC1 | 14 | 7
COC(=O)C1=C(C(=O)OC)C2(OC1c1ccccc1C)C(=O)c1ccccc1C2=O (stereo unspecified) | 31 | ·
Cc1cc(/C=N/n2cnnc2)c(C)n1-c1ccc(OCc2ccc(Cl)cc2Cl)cc1 | 1 | 62*
COCC(C)n1c(C)cc(C(=O)COC(=O)c2nc3nc(C)cc(C)n3n2)c1C (stereo unspecified) | -14 | 15
COc1ccc(/C(N)=N/OC(=O)c2cccc([N+](=O)[O-])c2)cc1 | 16 | 0
COCCN1CCN(c2cc(-c3ccccc3)nc3cc(-c4cccc(F)c4)nn23)CC1 | · | 74*
O=C(COC(=O)c1ccccc1Nc1cccc(C(F)(F)F)c1)NCc1ccco1 | -13 | -10
Cc1cc(C)n(-c2cc(=O)n(C)c(=O)n2C)n1 | 51* | -3
N#Cc1c(/N=C/c2cccs2)sc2c1CCC2 | -14 | 0
Cc1cnc(NC(=O)CN(C)S(=O)(=O)c2ccc(Cl)cc2)s1 | 54* | -13
S=C(NN=C(C1CC1)C1CC1)Nc1ccccc1 | 10 | 3
CCc1c(C)nc2cc(-c3ccc(OC)c(OC)c3)nn2c1N1CCCC1 | 15 | 12
CC(C)NC(=O)C(=O)NC1CCCCCC1 | 22 | 34
Cc1ccc(-n2c(C)cc(C3N=C(N)Nc4nc5ccccc5n43)c2C)c(C)c1 (stereo unspecified) | 63 | 92*
SMILES | eIF2B yeast act | Yeast growth tox
CCCCC(=O)Nc1ccc(N2CCN(S(C)(=O)=O)CC2)cc1 | 62* | 3
COC(=O)c1nn(-c2ccc3c(c2)OCO3)cc1O | 26 | -24
Cc1ccc2nc3sc(C(=O)N4CCOCC4)c(N)c3cc2c1 | · | -4
O=C(Nc1nnc(C2CC2)s1)C1Cc2ccccc2CN1S(=O)(=O)c1ccccc1F (stereo unspecified) | 29 | -13
Cc1ccc(NC(=O)CSC2=C(C#N)C(c3ccco3)C3=C(CCCC3=O)N2)cc1 (stereo unspecified) | -7 | 6
CCn1c(CNC(=O)Cc2ccc(OC)cc2)nnc1SCC(=O)NC1CCCCC1 | · | -2
COc1ccc(S(=O)(=O)N(CCc2ccccc2)CC(=O)NC(C)C)cc1 | 20 | 18
O=C(Nc1nc(-c2ccc(S(=O)(=O)N3CCCCCC3)cc2)cs1)c1cccs1 | 60* | -5
COc1ccc(S(=O)(=O)N(n2c(C)nnc2-n2nc(C)cc2C)S(=O)(=O)c2ccc(OC)cc2)cc1 | 46 | -2
COc1ccc(C2C(C#N)=C(N)N3C(=C2C#N)Sc2ccccc23)cc1 (stereo unspecified) | 0 | 29
CCN(C(=O)COC(=O)c1[nH]c(C)c(C(C)=O)c1C)C1CCS(=O)(=O)C1 (stereo unspecified) | -3 | -4
Cc1ccccc1N1C(=O)c2ccccc2NC1c1ccncc1 (stereo unspecified) | · | 0
CC(=O)c1cccc(-n2nnnc2SCC(=O)Nc2ccccc2N2CCCCC2)c1 | 19 | 7
Cc1ncc(CCl)c2c1OC(C)(C)OC2 | 7 | -5
COc1ccccc1NC(=O)c1cc2ccccc2o/c1=N\O | 64* | 9
Cc1ccc(-c2nc3ccc(NS(=O)(=O)c4ccccc4)cc3[nH]2)o1 | 15 | 11
N#C/C(=C/c1ccc(N2CCCCC2)o1)c1cccc(F)c1 | · | 13
CCCOC(=O)/C(=C\c1ccc([N+](=O)[O-])o1)NC(=O)c1ccccc1 | 0 | -16
C=CCN(C(=O)CCC(=O)O)C1CC(=O)N(c2ccc(OC)cc2)C1=O (stereo unspecified) | 50* | ·
CCCOCC1CC2(CC(C)(c3csc(N)n3)OC2=O)C(=O)O1 (stereo unspecified) | 61* | ·
COC(=O)c1cn(CCOc2ccccc2)c2ccccc12 | 61* | 11
